Experiments:
Plasmodium berghei [1] = assay: (§1) Antimalarial activity in Plasmodium berghei infected mice (Mus musculus) after 40 mg/kg subcutaneous dose; assay type: functional
Outline: (§2)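 […] in mice infected with a normal drug-sensitive P. berghei strain. Compound dissolved or suspended in sesame or peanut oil, given as a single subcutaneous dose 72 h postinfection.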

Plasmodium berghei [2] = assay: Antimalarial activity in Plasmodium berghei infected mice (Mus musculus) after 160 mg/kg subcutaneous dose; assay type: functional; outline: as §2
Plasmodium berghei [3] = assay: (§3) Antimalarial activity in Plasmodium berghei infected mice (Mus musculus) after 80 mg/kg subcutaneous dose; assay type: functional; outline: as §2
Plasmodium berghei [4] = assay: Antimalarial activity in Plasmodium berghei infected mice (Mus musculus) after subcutaneous 640 mg/kg dose; assay type: functional
Outline: (§4)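 Normal drug-sensitive P. berghei strain in mice. Compound dissolved or suspended in sesame or peanut oil, given parenterally as a single subcutaneous dose 72 h postinfection.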

Plasmodium berghei [5] = assay: Antimalarial activity in Plasmodium berghei infected mice (Mus musculus) after 640 mg/kg subcutaneous dose; assay type: functional; outline: as §2
Plasmodium berghei [6] = assay: (§5) Antimalarial activity in Plasmodium berghei infected mice (Mus musculus) after 20 mg/kg subcutaneous dose; assay type: functional; outline: as §2
Plasmodium berghei [7] = assay: as §1; assay type: functional; outline: as §4; remark: listed apart in the source
Plasmodium berghei [8] = assay: Antimalarial activity in Plasmodium berghei infected mice (Mus musculus) after subcutaneous 320 mg/kg dose; assay type: functional; outline: as §4
Plasmodium berghei [9] = assay: Antimalarial activity in Plasmodium berghei infected mice (Mus musculus) after subcutaneous 160 mg/kg dose; assay type: functional; outline: as §4
Plasmodium berghei [10] = assay: Antimalarial activity was measured against mice (Mus musculus) infected with Plasmodium berghei by subcutaneous administration of 80 mg/kg dose; assay type: organism-based; parameters: dose 80 mg/kg, route subcutaneous; conditions: in vivo, sc; outline: as §2
Plasmodium berghei [11] = assay: Antimalarial activity Plasmodium berghei infected mice (Mus musculus) after 640 mg/kg subcutaneous dose; assay type: functional; outline: as §2
Plasmodium berghei [12] = assay: Antimalarial activity was measured against mice (Mus musculus) infected with Plasmodium berghei by subcutaneous administration of 40 mg/kg dose; assay type: organism-based; parameters: dose 40 mg/kg, route subcutaneous; conditions: in vivo, sc; outline: as §2
Plasmodium berghei [13] = assay: Antimalarial activity in Plasmodium berghei infected mice (Mus musculus) after 320 mg/kg subcutaneous dose; assay type: functional; outline: as §2
Plasmodium berghei [14] = assay: Antimalarial activity was measured against mice (Mus musculus) infected with Plasmodium berghei by subcutaneous administration of 160 mg/kg dose; assay type: organism-based; parameters: dose 160 mg/kg, route subcutaneous; conditions: in vivo, sc; outline: as §2
Plasmodium berghei [15] = assay: Antimalarial activity was measured against mice (Mus musculus) infected with Plasmodium berghei by subcutaneous administration of 20 mg/kg dose; assay type: organism-based; parameters: dose 20 mg/kg, route subcutaneous; conditions: in vivo, sc; outline: as §2
Plasmodium berghei [16] = assay: Antimalarial activity was measured against mice (Mus musculus) infected with Plasmodium berghei by subcutaneous administration of 640 mg/kg dose; assay type: organism-based; parameters: dose 640 mg/kg, route subcutaneous; conditions: in vivo, sc; outline: as §2
Plasmodium berghei [17] = assay: Antimalarial activity was measured against mice (Mus musculus) infected with Plasmodium berghei by subcutaneous administration of 320 mg/kg dose; assay type: organism-based; parameters: dose 320 mg/kg, route subcutaneous; conditions: in vivo, sc; outline: as §2
Plasmodium berghei [18] = assay: (§6) Antimalarial activity in Plasmodium berghei infected mice (Mus musculus) after 5 mg/kg subcutaneous dose; assay type: functional; outline: as §4
Plasmodium berghei [19] = assay: as §3; assay type: functional; outline: as §4; remark: listed apart in the source
Plasmodium berghei [20] = assay: (§7) Antimalarial activity in Plasmodium berghei infected mice (Mus musculus) after 10 mg/kg subcutaneous dose; assay type: functional; outline: as §2
Plasmodium berghei [21] = assay: as §5; assay type: functional; outline: as §4; remark: listed apart in the source
Plasmodium berghei [22] = assay: as §6; assay type: functional; outline: as §2; remark: listed apart in the source
Plasmodium berghei [23] = assay: as §7; assay type: functional; outline: as §4; remark: listed apart in the source

Row | SMILES | Delta mean survival time (Plasmodium berghei [1]) | Delta mean survival time (Plasmodium berghei [2]) | Delta mean survival time (Plasmodium berghei [3]) | No. of cured mice (Plasmodium berghei [4]) | Delta mean survival time (Plasmodium berghei [6]) | No. of cured mice (Plasmodium berghei [7]) | No. of cured mice (Plasmodium berghei [8]) | No. of cured mice (Plasmodium berghei [9]) | also measured
1 | CN(C)CCC/N=C1\CC(c2ccc(Cl)cc2Cl)Cc2nc3cc(Cl)ccc3c(O)c21 (stereo unspecified) | 6.3 | 13.8 | 12 | 3 | 2.8 | 1 | 5 | 4 | No. of toxic deaths (Plasmodium berghei [5]): 2
2 | O=C1CC(c2ccc(Cl)cc2Cl)Cc2nc3c(Cl)cccc3c(O)c21 (stereo unspecified) | 1.3 | 1.3 | 5.3 |  | 0.3 |  |  |  | No. of toxic deaths (Plasmodium berghei [10]): 1; Delta mean survival time (Plasmodium berghei [11]): 2; No. of toxic deaths (Plasmodium berghei [12]): 1; Delta mean survival time (Plasmodium berghei [13]): 4; No. of toxic deaths (Plasmodium berghei [14]): 2; No. of toxic deaths (Plasmodium berghei [15]): 1; No. of toxic deaths (Plasmodium berghei [16]): 4; No. of toxic deaths (Plasmodium berghei [17]): 2
3 | CN(C)CCC/N=C1\CC(c2ccc(Cl)cc2Cl)Cc2nc3ccc(Cl)cc3c(O)c21 (stereo unspecified) |  |  |  | 5 |  | 5 | 5 | 5 | No. of cured mice (Plasmodium berghei [18]): 1; No. of cured mice (Plasmodium berghei [19]): 5; Delta mean survival time (Plasmodium berghei [20]): 13.6; No. of cured mice (Plasmodium berghei [21]): 5; Delta mean survival time (Plasmodium berghei [22]): 7.4; No. of cured mice (Plasmodium berghei [23]): 3
